Measured values reported in ChEMBL document CHEMBL4152368, “Novel 4-(2-pyrimidinylamino)benzamide derivatives as potent hedgehog signaling pathway inhibitors” (Bioorg Med Chem, 2018).

Key:
[1] = Inhibition of Hedgehog signaling pathway in mouse NIH/3T3 cells assessed as reduction in Sonic hedgehog-induced Gli luciferase activity after 48 hrs by Dual-luciferase reporter gene assay; assay type: cell-based; settings: NIH3T3, 48 h
Procedure, shortened: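 NIH3T3 cells stably carrying a Gli-luciferase reporter were grown in DMEM/10% FBS with 1 μg/mL puromycin. They were seeded at 2×10⁴ cells/well and cultured overnight at 37 °C, 5% CO₂. Compounds were added as 8-point serial dilutions (0.05–300 nM) in 0.5% FBS with 0.7 μg/mL Sonic Hh agonist, n = 4 wells, for 48 h. Controls were 0.1% DMSO with or without Shh. Read-out was the Firefly/Renilla luciferase ratio.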

[2] = Half life in Sprague-Dawley rat at 1 mg/kg, iv by LC/MS/MS analysis; assay type: ADME, organism-based; settings: in vivo
Procedure, shortened: (§1)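 Male SD rats (3; 180–240 g) received a single 1 mg/kg iv dose at a dosing volume of 5 mL/kg. Blood was sampled at 2, 5, 15 and 30 min and at 1, 2, 4, 6, 8, 10 and 24 h, then centrifuged for 5 min at 4 °C. Plasma underwent protein precipitation and LC/MS/MS in SRM mode with an internal standard. Parameters were derived by noncompartmental analysis.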

[3] = Cmax in Sprague-Dawley rat at 1 mg/kg, iv by LC/MS/MS analysis; assay type: ADME, organism-based; design: dose 1 mg/kg, route intravenous; settings: in vivo; procedure, shortened: as §1
[4] = Clearance in Sprague-Dawley rat at 1 mg/kg, iv by LC/MS/MS analysis; assay type: ADME, organism-based; settings: in vivo; procedure, shortened: as §1
[5] = AUC in Sprague-Dawley rat at 1 mg/kg, iv by LC/MS/MS analysis; assay type: ADME, organism-based; settings: in vivo; procedure, shortened: as §1
[6] = Apparent volume of distribution in Sprague-Dawley rat at 1 mg/kg, iv by LC/MS/MS analysis; assay type: ADME, organism-based; settings: in vivo, read-out: Vz; procedure, shortened: as §1

Row | SMILES | IC50 [1] | half-life [2] | Cmax [3] | clearance [4] | AUC [5] | Vd [6]
1 | Cc1ccc(CN2CCCC2)cc1NC(=O)c1ccc(Nc2ncc(C)c(-n3ccnc3)n2)cc1 | 21.1 nM |  |  |  |  | 
2 | Cc1ccc(CN2CCCCC2)cc1NC(=O)c1ccc(Nc2ncc(C)c(-c3ccccc3)n2)cc1 | 1.94 nM |  |  |  |  | 
3 | Cc1ccc(OCCCN2CCOCC2)cc1NC(=O)c1ccc(Nc2ncc(C)c(-c3ccc(OC(F)(F)F)cc3)n2)cc1 | 2.14 nM |  |  |  |  | 
4 | Cc1ccc(OCCN(C)C)cc1NC(=O)c1ccc(Nc2ncc(C)c(-c3ccc(OC(F)(F)F)cc3)n2)cc1 | 1.07 nM |  |  |  |  | 
5 | CCc1cnc(Nc2ccc(C(=O)Nc3cc(CN4CCN(C)CC4)ccc3C)cc2)nc1-c1ccc(OC(F)(F)F)cc1 | 2.21 nM |  |  |  |  | 
6 | Cc1ccc(OCCN2CCOCC2)cc1NC(=O)c1ccc(Nc2ncc(C)c(-c3ccccc3)n2)cc1 | 4.28 nM | 86.4 min | 863 ng/mL | 21.5 mL/min/kg | 787 ng·h/mL | 2.75 L/kg
7 | Cc1ccc(CN2CCOCC2)cc1NC(=O)c1ccc(Nc2nccc(-c3cccnc3)n2)cc1 | 29 nM | 15 min | 2520 ng/mL | 33.6 mL/min/kg | 521 ng·h/mL | 0.7 L/kg
8 | Cc1ccc(CN2CCOCC2)cc1NC(=O)c1ccc(Nc2ncc(C)c(-c3ccccn3)n2)cc1 | 1.89 nM | 50.4 min | 1540 ng/mL | 12.3 mL/min/kg | 1370 ng·h/mL | 0.888 L/kg

The remaining compounds from weak to strong by IC50 [1], led by results:

Row | IC50 [1] | half-life [2] | Cmax [3] | clearance [4] | AUC [5] | Vd [6] | SMILES
9 | 7.37 nM |  |  |  |  |  | Cc1ccc(CN2CCN(C)CC2)cc1NC(=O)c1ccc(Nc2ncc(C)c(-c3ccccn3)n2)cc1
10 | 2.45 nM |  |  |  |  |  | Cc1ccc(OCCN2CCOCC2)cc1NC(=O)c1ccc(Nc2ncc(C)c(-c3ccc(OC(F)(F)F)cc3)n2)cc1
11 | 1.54 nM |  |  |  |  |  | Cc1ccc(CN2CCN(C)CC2)cc1NC(=O)c1ccc(Nc2ncc(C3CC3)c(-c3ccc(OC(F)(F)F)cc3)n2)cc1
12 | 0.62 nM |  |  |  |  |  | CCN(CC)CCCNC(=O)c1ccc(C)c(NC(=O)c2ccc(Nc3ncc(C)c(-c4ccc(OC(F)(F)F)cc4)n3)cc2)c1
